Test: Toxicity liver stage against HepG2, at 10uM
Type: cell-based
Design: test concentration 10 uM, cell line HepG2-A16-CD81EGFP
Conditions: human, HepG2-A16-CD81EGFP cells; read-out: INHIBITION
Method in brief: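 Uninfected HepG2-A16-CD81EGFP cells, 3 × 10^3 per well, 1536-well, plated on prespotted compound at 10 μM final, parasite-free screening media added to match infected plates; puromycin 10 μM positive, DMSO 0.5% negative; run in parallel with 48 h PbLuc assay at 37 °C, 5% CO2; viability by CellTiter-Glo luminescence, normalized to controls.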

SMILES	cytotoxicity at 10 µM
CCc1ccc(CCC(=O)N2CCC(=O)Nc3cccnc32)cc1	-46.7%
Cn1ncnc1CNC1CCCc2cc(F)ccc21 (configuration not stated)	-5.62%
CC(C)CN1C(=O)CO[C@@H]2CN(C(=O)NC(C)C)C[C@H]21	-5.27%
O=C(Cn1c(=O)oc2ccccc21)NCC(O)c1ccc2c(c1)CCO2 (configuration not stated)	-6.81%
c1cnn(CC2CN(c3ncnc4ccsc34)CCO2)c1 (configuration not stated)	38.7%
O=C(CCN1CCc2ccccc21)N1C[C@@H](O)[C@H](N2CCOCC2)C1	1.23%
Cc1ccc(CNC(=O)Cc2c(C)nc3c(c2C)c(=O)[nH]n3C)cc1	-8.6%
O=C(CCC1CCCC1)NCc1nnc2ccccn12	2.52%
Cc1nc(CNC(=O)NC2CCN(c3ncccc3Cl)C2)no1 (configuration not stated)	11.9%
O=C(O)c1ccnc(-c2ccnc(NCCc3cscn3)n2)c1	0.852%
Cn1cc(CCNCc2cc(Cl)c3c(c2)OCCO3)cn1	-9.69%
CC(C)=CCCN1CCN(C)C2(CCC(=O)N(C)CC2)C1 (configuration not stated)	-54%
CN(Cc1ccccc1)C(=O)CN1CCCCC1Cn1cncn1 (configuration not stated)	10.4%
COc1ccc(CCNC(=O)C2CCCOC2)c(Cl)c1 (configuration not stated)	0.0357%
COc1ccccc1OC1(C(=O)O)CCN(c2ncnc(C)c2C)CC1	-11.2%
COc1ccc(F)c(CN2CCC(c3cc(O)nc(C)n3)C2)c1 (configuration not stated)	5.61%
CCCN1CC2(CCN(C)CC2)CC1C(=O)NCCn1ccc(C)n1 (configuration not stated)	-5.64%
CC(=O)N1C[C@@H](c2ccsc2)[C@@H]2CN(Cc3ccccc3Cl)CC[C@@H]21	3.16%
Cc1cc(C)cc(C(=O)Nc2cccc(CN3CCCC3C(N)=O)c2)c1 (configuration not stated)	4.38%
CC(=O)N(C)c1nc(Cn2nnnc2C(C)(C)C)cs1	6.56%
COCCNc1ncnc2c1CCN(C(=O)CC1CCC(=O)N1)CC2 (configuration not stated)	1.15%
CCn1cc(-c2cc(C(F)(F)F)nc(NC3CCCC3)n2)c(C)n1	2.33%
O=C1CN(C(=O)C2CN(c3cccc(F)c3)CCO2)CCN1 (configuration not stated)	5.37%

SMILES	cytotoxicity at 10 µM
Cc1nncn1CCNC(=O)C1SCCc2sccc21 (configuration not stated)	2.96%
C1CCC(CNC2CCSCC2)(N2CCOCC2)CC1	-14.5%
CN(C)S(=O)(=O)c1ccc(OCCNCCn2cccn2)cc1	0.626%
COc1ccccc1N1CCN(C(=O)Cn2nc(C)cc2C)CC1(C)C	9.62%
CN(C)c1ncc(CN2CCCC(Nc3ccc4c(c3)OCCO4)C2)s1 (configuration not stated)	8.12%
Cn1ncc2c1NC(=O)CC2c1ccccc1Cl (configuration not stated)	55.7%
Fc1cnc(N2CC[C@@H]3CN(Cc4ccncc4)CCO[C@@H]3C2)nc1	5.38%
CC(C)c1noc(CCNC(=O)C2COc3ccccc3C2)n1 (configuration not stated)	-1.24%
Cc1ccsc1CNC(=O)c1ccc(N2CCOC2=O)cc1	22.2%
Cc1nc(C(NC(=O)c2cc(C(C)C)[nH]n2)c2ccccc2)n[nH]1 (configuration not stated)	11.6%
CN(C)S(=O)(=O)N1CCC(c2nnc(C(F)(F)F)o2)CC1	3.79%
N#Cc1ccccc1N1CC2(CCCCN2CC2CC2)CC1=O (configuration not stated)	10.7%
COC[C@@]12CC[C@@H](N3CCOCC3)C[C@H]1CCN(c1ncccc1C)C2	-1.33%
CCC(C)N1CCc2nc(N3CCCC3)nc(NC(C)C)c2C1 (configuration not stated)	8.53%
NC(=O)Nc1ccc(C(=O)NCCn2cccc2)cc1	-1.23%
Cc1cc(=O)n(CC(=O)NCC2CCCO2)c(-c2cccc(Cl)c2)n1 (configuration not stated)	-11%
CC(NCc1ccco1)c1nnc2n1CCCC2 (configuration not stated)	-2.34%
Cc1noc(C)c1S(=O)(=O)NC(=O)COc1cccc(C(C)C)c1	-10.7%
Cc1cnn(CCNCc2ccccc2C#N)c1	-9.14%
CCn1cc(CN2CCN(CC(O)c3ccc(C)cc3C)CC2)cn1 (configuration not stated)	-24.6%
CC(C)C1CN(c2cccc(C#N)n2)CCCN1Cc1ccc(F)cc1 (configuration not stated)	10%
Cc1cc(NC(=O)CN2CCC(N3CCNC3=O)CC2)on1	2.99%
Cc1cccc(C(=O)Oc2cc(=O)n3cccc(C)c3n2)c1	1.11%

SMILES	cytotoxicity at 10 µM
COc1c(CNC2CCCc3ccccc32)c(C(C)C)nn1C (configuration not stated)	-2.9%
Cc1c(Br)cccc1NC(=O)N(C)CCO	-24.5%
COc1ccccc1OCCC(=O)N1CCCC1Cn1cccn1 (configuration not stated)	-5.19%
CC[C@H](C)[C@H](N)C(=O)N1CC(=O)c2sc(NCc3ccccc3)nc2C1	-9.58%
COc1cc(CNCc2ccnc(N3CCOCC3)c2)cc(Cl)c1OC	-8.7%
Cc1cc(C(=O)N2CCC3(CC2)C(=O)NCCN3CC(C)C)c(C)o1	9.61%
CCc1nc(CN2CCN(C(=O)c3cc(C)no3)CC2)cs1	-21.8%
Cc1[nH]c2c(F)cccc2c1CC(=O)NC1CCCCNC1=O (configuration not stated)	19.1%
CC(C)N1CC(C(=O)NCCc2csc(-c3ccncc3)n2)CC1=O (configuration not stated)	-21%
Cc1cccc(CN2C[C@@H]3COC[C@]3(CNC(=O)c3ccsc3)C2)n1	-1.85%
c1cnn(CC2CN(c3ncnc4sccc34)CCO2)c1 (configuration not stated)	25.1%
Cc1noc(C)c1CNC(=O)C(C)Oc1ccccc1F (configuration not stated)	3%
Cc1cc(CN(C)C2CCCN(c3cccnn3)C2)no1 (configuration not stated)	-2.45%
Cc1ccc(NC(=O)CNc2cccc3c2CCCC3)c(Br)c1	14.8%
CCn1ccnc1CN1CCN(CCC(=O)NC2CCCCC2)CC1	-12.3%
Cc1cc(C)nc(N2CCC(C(=O)O)(n3ccc(C(C)(C)C)n3)CC2)n1	-5.6%
c1ccc2oc(CCCN3CCCC3Cn3cncn3)nc2c1 (configuration not stated)	-1.42%
Cc1ccccc1CN(Cc1ccc(S(C)(=O)=O)cc1)CC(C)C	16.6%
c1ccc2sc(CN3CCCC3c3noc(C4CC4)n3)nc2c1 (configuration not stated)	-9.88%
Cc1cc(C2CCCN(CCC(=O)N3CCc4ccccc43)C2)n[nH]1 (configuration not stated)	-7.9%
Cn1nnc2c(sc3nc(N4CCOCC4)c4c(c32)CCC4)c1=O	-12.4%
Cc1c(Cn2c(=O)cnc3ccccc32)cnn1C	-0.473%
Cc1nc(C2CCCN(S(C)(=O)=O)C2)sc1Br (configuration not stated)	-10.3%

SMILES	cytotoxicity at 10 µM
Cc1ccc2nc(C3CCCN3Cc3csc(C)n3)[nH]c2c1 (configuration not stated)	1.58%
CC(C(=O)N1CCN(c2ccc(F)cc2)CC1)n1cc(Br)cn1 (configuration not stated)	9.35%
CSC(C)C(=O)N1CCC(Oc2cc(C)ccc2F)(C(=O)O)CC1 (configuration not stated)	2.88%
CSc1nccc(-c2cccc(-c3ccn(CC4COCCO4)n3)c2)n1 (configuration not stated)	-7.92%
CCN1CCc2[nH]cnc2C12CCN(Cc1ccc3nsnc3c1)CC2	3.72%
CC[C@@H](NC(C)=O)C(=O)NCc1cccnc1Oc1ccccc1OC	-3.06%
COc1ccc(-c2cc(C(=O)NCCn3ccnc3)n(C)n2)cc1	3.86%
CN(C(=O)c1cccnc1OCC(F)F)c1ccc2c(c1)CCO2	3.47%
Cc1ccc(N2CCC(NCc3cnc(C4CCC4)s3)CC2)nc1	6.75%
Cn1ccnc1CN1CCC2(CCC(=O)N2CCN2CCCC2)CC1	-0.171%
Cc1ccc(F)c(OC2(C(=O)O)CCN(C(=O)c3ccccc3)CC2)c1	4.2%
CCCN1CCN(C(=O)Cc2nc(-c3ccco3)oc2C)CC1	-6.14%
Cc1cccc(-c2nc(CN(Cc3cccs3)CC3CCCO3)no2)c1 (configuration not stated)	-3.01%
O=C(CCc1ccccc1F)NC1CCCN(c2ccccn2)C1 (configuration not stated)	2.21%
O=C(NCCC1COc2ccccc2O1)c1ccc(N2CC(O)C2)nc1 (configuration not stated)	72.1%
CN(CCc1ccncc1)CC1CCCN1c1cccnn1 (configuration not stated)	1.09%
CCCn1nc2c(cc1=O)CN(C(C)C(=O)Nc1nccs1)CC2 (configuration not stated)	-1.99%
O=S(=O)(NCc1ccc(S(=O)(=O)N2CCCC2)s1)c1ccc(Cl)cc1	-44%
CC(O)C(=O)N1CCC(c2nccn2Cc2cscn2)CC1 (configuration not stated)	0.557%
CC(=O)c1ccc(S(=O)(=O)NCC2CCN(c3cnccn3)CC2)cc1	0.723%
CN(C(=O)c1ccc(C2CCCO2)s1)C1CCS(=O)(=O)CC1 (configuration not stated)	1.72%
CCn1c(N)nc2cc(C(=O)NCCc3ccccc3C)cnc21	-10.8%
Cc1cccc(-c2nccnc2C2CCCN(C)C2)c1C (configuration not stated)	5.62%

SMILES	cytotoxicity at 10 µM
COc1cccc(C(=O)NCC(c2cccn2C)N2CCCC2)c1OC (configuration not stated)	-2.4%
O=S(=O)(c1ccccc1F)N1CCCCC1c1cc[nH]n1 (configuration not stated)	1.22%
Cn1c(C2CC2)nc2cc(NC(=O)C3(O)CCCC3)ccc21	2.84%
CCc1cc(N2CCC(NCCSc3nnnn3C)CC2)nc(C)n1	-15.2%
CN1C(=O)CC(c2cnn(C)c2)C12CCN(C(=O)c1cccn1C)CC2 (configuration not stated)	-74%
COc1cccc(CNc2cc(N3CCCC3CO)ncn2)n1 (configuration not stated)	-12.5%
COCCCn1ccc(NC(=O)NCCc2cccnc2)n1	-0.996%
Cc1csc2nc3n(c(=O)c12)CCN(C(=O)c1ccncc1)CC3	-2.65%
COC(=O)N1CCc2ccc(NC(=O)c3cn(C)nn3)cc2C1	-1.3%
COc1ncccc1NC(=O)C1CCS(=O)(=O)C1 (configuration not stated)	-4.48%
Cc1cc(C)c(CNC(=O)N(C)Cc2cccc(C#N)c2)c(=O)[nH]1	-5.49%
Cc1ccccc1-n1c(O)cc(C)c(C#N)c1=O	-1.54%
O=C(CN1CCCC(Cn2cncn2)C1)Nc1cccnc1 (configuration not stated)	2.01%
CCOc1cc(C)nc(N2CCN(Cc3nccn3C)CC2)n1	-4.04%
CCC[C@@H]1CN(Cc2ccc(C(F)(F)F)nc2)C[C@H]1NS(C)(=O)=O	10.5%
O=C1CCCCN1CCCNCc1cnc(C2CCC2)s1	0.00973%
COCCN1CCC(CNc2nc3ccccc3o2)CC1	-53.6%
Cn1cc(CN2CCCC23CCN(Cc2nccn2C)CC3)cn1	-5.64%
Clc1ccc(OCCCN2CCOC(Cn3cncn3)C2)cc1 (configuration not stated)	-10%
CC(C)c1nn(C)c(N(C)C)c1CNCc1ccccc1CO	-9.89%

From ChEMBL document CHEMBL4513216, “Probing the Open Global Health Chemical Diversity Library for Multistage-Active Starting Points for Next-Generation Antimalarials” (ACS Infect Dis, 2020)
